Data reported in paper PMC3170876 (Chemmedchem, 2011).

What was measured:
[1] = molecular target: human cytochrome P450 2D6 (Homo sapiens, UniProt P10635); assay: Inhibition of human cytochrome P450 2D6; assay type: in vitro ADME
Procedure, shortened: (§1)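 Human CYP450 isoform inhibition (1A2, 2C9, 2C19, 2D6, 3A4) measured as IC50 or as percent inhibition at 10 μm test compound. For 3A4, two probe substrates were used separately: 7-benzyloxy-trifluoromethylcoumarin (BFC) and […] (BQ). Each value is the mean of two measurements.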

[2] = molecular target: T1, human cytochrome P450 1A2 (Homo sapiens, UniProt P05177); assay: Inhibition of human cytochrome P450 1A2; assay type: in vitro ADME
T1 sequence (P05177 1-516): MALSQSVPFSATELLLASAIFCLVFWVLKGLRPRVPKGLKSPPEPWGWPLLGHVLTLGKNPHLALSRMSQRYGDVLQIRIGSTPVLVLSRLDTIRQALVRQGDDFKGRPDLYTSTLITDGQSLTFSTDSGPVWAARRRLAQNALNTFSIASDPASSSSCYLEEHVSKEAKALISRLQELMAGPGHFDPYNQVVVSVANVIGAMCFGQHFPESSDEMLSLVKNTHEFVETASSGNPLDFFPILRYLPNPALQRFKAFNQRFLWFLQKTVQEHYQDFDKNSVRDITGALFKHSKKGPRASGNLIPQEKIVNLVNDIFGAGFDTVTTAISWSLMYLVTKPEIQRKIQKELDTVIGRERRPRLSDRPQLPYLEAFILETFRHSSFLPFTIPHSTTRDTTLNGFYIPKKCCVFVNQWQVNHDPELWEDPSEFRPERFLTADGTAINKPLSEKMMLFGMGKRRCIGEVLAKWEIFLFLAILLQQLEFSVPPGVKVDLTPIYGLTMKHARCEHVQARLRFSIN
Procedure, shortened: as §1

[3] = molecular target: human cytochrome P450 2C19 (Homo sapiens, UniProt P33261); assay: Inhibition of human cytochrome P450 2C19; assay type: in vitro ADME
human cytochrome P450 2C19, sequence (P33261 whole entry): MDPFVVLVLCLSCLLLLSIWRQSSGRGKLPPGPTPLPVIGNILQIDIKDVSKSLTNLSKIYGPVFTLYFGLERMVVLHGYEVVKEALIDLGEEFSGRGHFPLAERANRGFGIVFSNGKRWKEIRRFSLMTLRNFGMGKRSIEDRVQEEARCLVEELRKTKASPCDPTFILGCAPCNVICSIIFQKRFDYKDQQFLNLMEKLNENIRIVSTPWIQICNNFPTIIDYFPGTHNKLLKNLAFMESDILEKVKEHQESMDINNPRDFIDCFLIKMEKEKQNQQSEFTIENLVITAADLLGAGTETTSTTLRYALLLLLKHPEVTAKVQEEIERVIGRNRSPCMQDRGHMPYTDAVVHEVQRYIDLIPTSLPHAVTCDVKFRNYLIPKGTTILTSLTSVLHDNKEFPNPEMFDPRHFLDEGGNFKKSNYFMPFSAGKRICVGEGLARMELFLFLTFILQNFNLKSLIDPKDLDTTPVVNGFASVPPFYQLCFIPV
Procedure, shortened: as §1

[4] = molecular target: human cytochrome P450 3A4 (Homo sapiens, UniProt P08684); assay: Inhibition of human cytochrome P450 3A4; assay type: in vitro ADME; details: IC50 CYP450 3A4-BQ, substrate BQ; mean of two measurements
human cytochrome P450 3A4, sequence (P08684 whole entry): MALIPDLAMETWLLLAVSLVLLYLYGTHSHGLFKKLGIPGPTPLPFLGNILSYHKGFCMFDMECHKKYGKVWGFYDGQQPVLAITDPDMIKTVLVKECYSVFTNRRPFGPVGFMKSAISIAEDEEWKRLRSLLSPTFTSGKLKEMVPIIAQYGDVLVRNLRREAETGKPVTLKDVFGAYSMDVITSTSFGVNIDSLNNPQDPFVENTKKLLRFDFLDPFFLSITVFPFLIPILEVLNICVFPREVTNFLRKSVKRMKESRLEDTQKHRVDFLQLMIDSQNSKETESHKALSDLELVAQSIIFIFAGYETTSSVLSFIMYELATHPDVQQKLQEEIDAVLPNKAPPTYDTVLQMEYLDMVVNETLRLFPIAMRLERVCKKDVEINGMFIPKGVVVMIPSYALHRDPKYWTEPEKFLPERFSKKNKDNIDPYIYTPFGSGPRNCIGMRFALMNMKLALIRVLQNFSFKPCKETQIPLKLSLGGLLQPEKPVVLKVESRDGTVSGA
Procedure, shortened: as §1

[5] = molecular target: human cytochrome P450 2C9 (Homo sapiens, UniProt P11712); assay: Inhibition of human cytochrome P450 2C9; assay type: in vitro ADME
human cytochrome P450 2C9, sequence (P11712 whole entry): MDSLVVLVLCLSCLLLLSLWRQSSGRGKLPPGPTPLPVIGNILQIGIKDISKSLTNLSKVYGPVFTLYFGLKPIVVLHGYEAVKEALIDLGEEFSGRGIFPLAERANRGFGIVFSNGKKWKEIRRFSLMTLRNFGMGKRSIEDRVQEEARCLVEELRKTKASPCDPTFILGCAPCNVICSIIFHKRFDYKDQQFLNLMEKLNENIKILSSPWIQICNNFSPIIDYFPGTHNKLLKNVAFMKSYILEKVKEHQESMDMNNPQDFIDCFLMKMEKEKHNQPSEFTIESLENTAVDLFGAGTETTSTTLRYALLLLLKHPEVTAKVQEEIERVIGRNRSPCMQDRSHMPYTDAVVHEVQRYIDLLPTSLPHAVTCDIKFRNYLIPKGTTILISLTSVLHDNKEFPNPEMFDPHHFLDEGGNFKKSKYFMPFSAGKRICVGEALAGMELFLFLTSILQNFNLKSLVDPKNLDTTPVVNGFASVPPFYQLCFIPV
Procedure, shortened: as §1

17β-HSD1 = molecular target: T2, 17β-HSD1 (Homo sapiens, UniProt P14061); assay: Selectivity: inhibition of 17β-HSD1; details: at a concentration of 10 μM (data not shown)
T2 sequence (P14061 1-328): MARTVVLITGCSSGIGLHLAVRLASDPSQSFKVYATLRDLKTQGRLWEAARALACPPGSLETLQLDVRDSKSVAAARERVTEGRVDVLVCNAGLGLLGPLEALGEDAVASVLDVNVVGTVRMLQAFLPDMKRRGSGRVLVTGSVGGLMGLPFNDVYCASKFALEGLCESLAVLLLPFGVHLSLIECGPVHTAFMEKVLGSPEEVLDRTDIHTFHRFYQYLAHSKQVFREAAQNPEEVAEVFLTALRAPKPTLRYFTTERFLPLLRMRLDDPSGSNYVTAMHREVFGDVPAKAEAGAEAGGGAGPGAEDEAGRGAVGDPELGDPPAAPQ

human 11β-HSD2 = molecular target: T3, human 11β-HSD2 (Homo sapiens, UniProt P80365); assay: Selectivity: inhibition of human 11β-HSD2; assay type: cell-based; details: at a concentration of 10 μM (data not shown)
T3 sequence (P80365 1-405): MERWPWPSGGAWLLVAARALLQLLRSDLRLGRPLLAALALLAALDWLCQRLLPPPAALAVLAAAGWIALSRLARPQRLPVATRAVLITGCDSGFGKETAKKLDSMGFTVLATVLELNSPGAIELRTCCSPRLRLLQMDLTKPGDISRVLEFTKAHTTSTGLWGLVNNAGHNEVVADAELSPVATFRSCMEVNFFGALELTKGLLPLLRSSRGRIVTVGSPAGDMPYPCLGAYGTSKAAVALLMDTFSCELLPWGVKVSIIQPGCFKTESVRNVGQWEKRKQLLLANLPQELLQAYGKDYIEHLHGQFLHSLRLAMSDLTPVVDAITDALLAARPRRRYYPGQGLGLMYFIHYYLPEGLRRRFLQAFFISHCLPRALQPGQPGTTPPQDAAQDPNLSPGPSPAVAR

[6] = Metabolic stability in human liver microsomes; assay type: in vitro ADME; details: 37 °C, NADPH, 40 min incubation, mean of two experiments
Procedure, shortened: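 Parent compound was incubated with human liver microsomes plus NADPH cofactor at 37 °C for 40 min. Loss of parent was followed by HPLC, and half-life and intrinsic clearance were calculated from the depletion. Values are the mean of two experiments.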

mouse 11β-HSD1 = mouse 11β-HSD1 (Mus musculus, UniProt P50172); assay: Inhibition of mouse 11β-HSD1; assay type: cell-based
mouse 11β-HSD1, sequence (P50172 whole entry): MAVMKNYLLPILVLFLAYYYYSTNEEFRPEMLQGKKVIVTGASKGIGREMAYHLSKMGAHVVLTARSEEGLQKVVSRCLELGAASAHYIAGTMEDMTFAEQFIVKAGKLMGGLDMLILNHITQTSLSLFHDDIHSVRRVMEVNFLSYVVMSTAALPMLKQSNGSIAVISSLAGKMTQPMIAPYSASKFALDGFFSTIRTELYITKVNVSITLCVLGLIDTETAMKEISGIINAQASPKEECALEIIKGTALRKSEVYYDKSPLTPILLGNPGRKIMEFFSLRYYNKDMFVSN

[7] = Membrane permeability in the Caco-2 cell model; assay type: in vitro ADME; details: human
Procedure, shortened: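 Caco-2 monolayer permeability. Test compound was applied at 20 μm, and the apparent permeability coefficient (Papp) was determined in the apical-to-basolateral direction.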

human 11β-HSD1 = human 11β-HSD1 (Homo sapiens, UniProt P28845); assay: 11β-HSD1 inhibition cellular assay; assay type: cell-based; details: IC50, human 11β-HSD1, HEK293 cell line transfected with human HSD11B1 gene; mean of three measurements, variance less than 20 %
human 11β-HSD1, sequence (P28845 whole entry): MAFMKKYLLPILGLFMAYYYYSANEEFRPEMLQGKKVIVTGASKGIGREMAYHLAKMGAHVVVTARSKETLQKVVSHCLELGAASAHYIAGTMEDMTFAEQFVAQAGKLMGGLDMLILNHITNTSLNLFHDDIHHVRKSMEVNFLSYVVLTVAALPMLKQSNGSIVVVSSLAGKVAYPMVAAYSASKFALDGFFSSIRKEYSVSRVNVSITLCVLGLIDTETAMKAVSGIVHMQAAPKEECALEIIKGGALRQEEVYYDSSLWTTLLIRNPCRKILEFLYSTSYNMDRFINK

human cytochrome P450 2D6, sequence (P10635 whole entry, canonical isoform): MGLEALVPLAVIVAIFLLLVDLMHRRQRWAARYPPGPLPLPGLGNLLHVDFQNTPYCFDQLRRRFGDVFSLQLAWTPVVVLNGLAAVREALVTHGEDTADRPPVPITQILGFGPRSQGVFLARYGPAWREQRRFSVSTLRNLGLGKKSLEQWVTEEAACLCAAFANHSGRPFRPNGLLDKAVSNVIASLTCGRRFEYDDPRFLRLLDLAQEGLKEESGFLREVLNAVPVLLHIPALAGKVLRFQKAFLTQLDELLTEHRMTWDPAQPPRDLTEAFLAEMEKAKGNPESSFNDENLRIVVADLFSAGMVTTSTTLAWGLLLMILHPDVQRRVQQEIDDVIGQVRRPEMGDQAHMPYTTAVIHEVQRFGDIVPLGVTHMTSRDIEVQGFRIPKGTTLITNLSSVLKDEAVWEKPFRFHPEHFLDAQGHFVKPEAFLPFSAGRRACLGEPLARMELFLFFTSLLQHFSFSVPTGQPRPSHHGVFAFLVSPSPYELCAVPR

IC50 [1] [µM]	melting point [°C]	IC50 [2] [µM]	IC50 [3] [µM]	IC50 [4] [µM]	IC50 [5] [µM]	inhibition against 17β-HSD1 (17β-HSD1)	inhibition against human 11β-HSD2 (human 11β-HSD2)	CLint [6] [µL/min/mg]	IC50 (mouse 11β-HSD1) [µM]	Papp A→B at 20 μM [7] [×10⁻⁶ cm/s]	IC50 (human 11β-HSD1) [µM]	Structure (SMILES)
> 100	111 to 113	> 100	17	30	11							Cc1nnc(S(=O)(=O)CC(=O)C23CC4CC(CC(C4)C2)C3)s1 [Compound 37, 1-(Adamantan-1-yl)-2-(5-methyl-[1,3,4]thiadiazole-2-sulfonyl)ethanone]
		21	3.6	62		inactive	inactive	8.7				Cn1cnnc1SCC(=O)C12CC3CC(CC(C3)C1)C2 [Compound 28, 1-(Adamantan-1-yl)-2-(4-methyl-4H-[1,2,4]triazol-3-ylsulfanyl)-ethanone]
	95 to 98	33	30	12					0.02	22	< 0.05	O=C(C[S+]([O-])Cc1cccs1)C12CC3CC(CC(C3)C1)C2 (stereo not shown) [Compound 14, 1-(Adamantan-1-yl)-2-(thiophen-2-ylmethanesulfinyl)ethanone]
